Screening results deposited in PubChem by several laboratories.
CRFR2-BP antag: antagonists of CRF-BP/CRF-R2 complex, primary screen, cell-based, HEK293, calcium dye fluorescence, uHTS. 350,000 tested, 0.59% active. AID 588475, 2011. inhibition, % at 11.8 µM. CRF-induced calcium fluorescence;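 active means inhibition of the ligand-induced calcium signal above about 50% at the single tested concentration, limit read from the data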
GPR7 antag: GPR7 receptor antagonists, primary screen, cell-based, fluorescence, single concentration; Neuropeptides B/W receptor type 1 (Homo sapiens), P48145; GPR7-expressing cells, fluorescence antagonist assay; inhibition, % at 4.4 µM; 290,000 tested, 1.1% active; in the data active means inhibition above about 16%, passing the limit was not always enough;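 further: cells stimulated with the agonist NPW; 0% = agonist with vehicle and 100% = vehicle without agonist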
Target sequence (P48145 whole entry, looked up): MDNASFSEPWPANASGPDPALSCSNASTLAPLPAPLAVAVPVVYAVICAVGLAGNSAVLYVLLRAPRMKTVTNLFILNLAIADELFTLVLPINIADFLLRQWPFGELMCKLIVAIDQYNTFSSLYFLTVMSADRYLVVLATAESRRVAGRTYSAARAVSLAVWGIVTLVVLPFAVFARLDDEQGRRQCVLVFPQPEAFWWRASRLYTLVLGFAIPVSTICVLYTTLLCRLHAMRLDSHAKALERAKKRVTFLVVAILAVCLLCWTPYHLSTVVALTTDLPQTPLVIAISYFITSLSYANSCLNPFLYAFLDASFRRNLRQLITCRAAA
CRFBP-R2 agonist: agonists of CRF-BP/CRF-R2 complex, primary screen, cell-based, HEK293, calcium dye fluorescence, uHTS | activation, % at 13.2 µM | 350,000 tested, 0.46% active | calcium dye fluorescence (FLIPR); percent of saturating CRF peptide response;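 active means activation of at least 50%, plus an integration ratio under a set limit after plate pattern correction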;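 further: plate controls were neutral control wells without compound for no effect and CRF at EC100 for full effect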
TRPN1 ag: zebrafish TRPN1 channel agonists, primary screen, cell-based, HEK293, calcium fluorescence | AID 1424, 2008 | activation, % at 3 µM | 220,000 tested, 0.18% active | HEK293 zebrafish TRPN1-YFP, Fluo-8 calcium fluorescence; 100% = response to 87 µM carbachol | transient receptor potential cation channel N1 (TRPN1/NompC), Danio rerio;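 active means activation above its plate's cutoff, the mean activation of test wells on that plate plus 3 SD, cut at about 19% in these data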;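 further: 0% = DMSO alone and 100% = 87 µM carbachol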
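Assay system: Zebrafish TRPN1-YFP in HEK293 cells | Incubation: Dye loading 1 h at 37 °C, then 30 min room temperature | Measured by: Kinetic Fluo-8 fluorescence, ex 470-495, em 515-575 nm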
TRPML3 agonist: human TRPML3 channel agonists, primary screen, cell-based, HEK293 TRPML3-YFP, Fluo-8 calcium fluorescence, 3 µM | Mucolipin-3 (Homo sapiens), Q8TDD5 | 100% = the carbachol control signal | activation, % at 3 µM | 220,000 tested, 0.29% active | AID 1448, 2008;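 active means activation above its plate's cutoff, the mean activation of the plate's test wells plus 3 SD, cut at about 12% in these data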;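 further: 0% = DMSO only wells and 100% = carbachol wells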
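Test system – HEK293 line with stable expression of human TRPML3-YFP channel · Control set – carbachol 87 µM final as high control (100%), DMSO as low control (0%) · Signal – Fluo-8 calcium dye fluorescence, ex 470-495, em 515-575 nm · Incubation – 1-h 37 °C dye load, 5-s basal, 120-s post-compound reads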
GPR7 antag conf: GPR7 receptor antagonists, confirmation, cell-based, fluorescence, single concentration; shares compounds with GPR7 antag; GPR7-expressing cells, calcium fluorescence antagonist mode; inhibition, % at 4.4 µM; 2,400 tested, 52% active; AID 1952, 2009; in the data active means inhibition above about 24%;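 further: stimulated with the GPR7 agonist NPW; 0% = agonist plus vehicle and 100% = vehicle alone without agonist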
MCHR1 antag: MCHR1 antagonists in cells, counter-screen for GPR7 antagonist project, cell-based, fluorescence, human | shares compounds with GPR7 antag | 2,400 tested, 62% active | inhibition, % at 4.4 µM | AID 2148, 2009 | MCHR1-expressing cells, fluorescence antagonist assay; in the data active means inhibition above about 22%;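 further: 0% = vehicle with agonist and 100% = vehicle without agonist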
The depositor's hits bear a star; x = no result shown. Sampled rows, rich in hits. Any-hit rate of the full collection: about 2%.

SMILES | CRFR2-BP antag | GPR7 antag | CRFBP-R2 agonist | TRPN1 ag | TRPML3 agonist | GPR7 antag conf | MCHR1 antag
O=C(NCc1cc2ccccc2[nH]1)c1ccccc1F | 7 | 1 | -1 | x | x | x | x
N=c1c(C(=O)NC2CCCCC2)cc2c(=O)n3ccccc3nc2n1CC1CCCO1 (configuration not stated) | -11 | 21* | 3 | x | x | 27* | 19
Cc1ccc(OS(=O)(=O)c2ccc(N3C(=O)CCC3=O)cc2)cc1 | 20 | 20 | 1 | x | x | x | x
CC1CCN(CCCNC(=O)CN2C(=O)CSc3ccc(S(=O)(=O)N4CCC(C)CC4)cc32)CC1 | -12 | 26* | -2 | x | x | -5 | -9
CC(c1nnc(SCC(=O)N(C)C2CCS(=O)(=O)C2)n1-c1ccccc1)N(C)C (configuration not stated) | 3 | x | -1 | x | x | x | x
Cc1cc(C)cc(NC(=O)Cn2nnc(C(=O)NCc3ccccc3Cl)c2N)c1 | -4 | 6 | 1 | x | x | x | x
C=CCn1cc(CN2CCC(C(=O)Nc3cccc(-c4cccc(Cl)c4)c3)CC2)c(C)n1 | -3 | 41* | 0 | x | x | 41* | 58*
CN(c1ccc(C(=O)NC2CCCC2)cc1)S(=O)(=O)c1ccc(Cl)cc1 | 0 | 33* | -2 | x | x | 24 | 16
Cc1cc(-c2ccc(C)c(S(=O)(=O)N3CCN(c4ccccn4)CC3)c2)on1 | -5 | 28* | -1 | x | x | 32* | 62*
c1ccc(-n2ncc3c(NCc4ccco4)ncnc32)cc1 | -7 | 24* | 0 | 0 | 0 | 48* | 44*
COc1cccc(CN(C)C(=O)c2cc(COc3ccc4ncccc4c3)on2)c1 | 1 | 33* | -1 | 11 | 4 | 40* | 57*
O=C(c1cccc(C(F)(F)F)c1)C1CCCN(Cc2cccn2-c2ncccn2)C1 (configuration not stated) | -53 | 21* | 17 | 0 | 1 | 34* | 35*
COc1ccc(S(=O)(=O)N(CC(=O)N2CCOCC2)c2ccc(F)cc2)cc1OC | -6 | -4 | 1 | x | x | x | x
COc1ccc(OCC(=O)Nc2ccc3c(c2)C(=O)NC3=O)cc1 | 7 | 29* | -1 | x | x | 26* | 17
O=C(c1ccc(Br)cc1)C(CN1CCOCC1)c1ccccc1 (configuration not stated) | -7 | 67* | 3 | x | x | 59* | 86*
O=C(OCCN1C(=O)c2ccccc2C1=O)c1cc(S(=O)(=O)N2CCOCC2)ccc1F | -21 | -1 | 2 | -3 | 0 | x | x
CC[n+]1c(/C=C/c2c[nH]c3ccccc23)ccc2cc(C)ccc21 | -303 | 39* | 271* | 30* | 10 | 37* | 80*
O=C(CN1CCN(C(=O)c2ccco2)CC1)Nc1ccccc1 | -4 | 6 | 0 | x | x | x | x
Cc1ccc(SCC(=O)NNC(=O)CNC(=O)c2ccc(Br)cc2)cc1 | 22 | x | -2 | x | x | x | x
CC(C)C(OC(=O)c1cccs1)C(=O)NCc1cccs1 (configuration not stated) | 8 | 37* | 0 | 0 | -1 | -4 | 3
O=C(O)Cc1ccc(C(=O)c2ccc(F)cc2)s1 | 1 | 23* | 2 | 0 | 1 | -1 | 6
CCOC(=O)C1CCCN(c2ncnc3c2cnn3-c2ccc(OC)cc2)C1 (configuration not stated) | -18 | 5 | -2 | 0 | 1 | x | x
CN1CCN(CC(=O)Nc2ccccc2Sc2ccccc2)CC1 | 48 | -3 | -2 | 0 | 1 | x | x
C=CCN1C(=O)CSc2ccc(C(=O)NCc3cccs3)cc21 | -6 | 28* | -4 | 2 | 0 | 10 | 13
O=S(=O)(c1ccccc1F)N1CCN(Cc2cc3c(cc2Br)OCCO3)CC1 | 2 | x | 4 | x | x | x | x
SMILES | CRFR2-BP antag | GPR7 antag | CRFBP-R2 agonist | TRPN1 ag | TRPML3 agonist | GPR7 antag conf | MCHR1 antag
CC(=O)c1cccc(NC(=S)NC(=O)Cc2ccc(Cl)cc2)c1 | -87 | 36* | 63* | x | x | 55* | 35*
Cc1ccc2c(C(=O)CN3CC(C)CC(C)C3)c(C)[nH]c2c1 (configuration not stated) | x | 2 | x | x | x | x | x
CCOC(=O)Cn1cc(/C=N/NC(=O)c2cc3ccccc3o2)c2ccccc21 | -7 | 26* | -2 | -1 | 0 | -5 | 28*
N#Cc1ccc(CCc2ccccc2)[nH]c1=O | -3 | x | 1 | x | x | x | x
C=CCn1c(N)cc(=O)nc1SC(CC)C(=O)Nc1ccc(C(C)=O)cc1 (configuration not stated) | -1 | -5 | 0 | x | x | x | x
COc1ccc(N2CCN(CC(=O)NCc3ccc(Cl)cc3)CC2)cc1 | 23 | 9 | 2 | x | x | x | x
COc1ccc2[nH]c3c4c(ccc3c2c1)C(=O)C=CC4=O | -26 | 23* | 0 | -3 | -1 | 62* | 80*
CCc1sc(C(=O)N2CCN(C(=O)c3ccccc3)CC2)cc1C | 2 | x | -1 | x | x | x | x
CCOc1ccc2nc3ccc4[nH]onc4c3c2c1 | -37 | 28* | 2 | 1 | 1 | 48* | 46*
CC(=O)N1c2ccc(S(=O)(=O)N(C)CC(=O)N3CCCC3)cc2CC1C (configuration not stated) | -5 | 4 | 0 | x | x | x | x
Cc1nc2ccccc2c(=O)n1CCc1ccccc1 | -11 | 0 | -6 | x | x | x | x
CC1CCc2onc(C(=O)O)c2C1 (configuration not stated) | 37 | 24* | -3 | 2 | 1 | 9 | -4
CCOc1ccc(NC(=O)CCn2c(=S)oc3ccccc32)cc1 | -13 | 35* | -1 | x | x | 10 | 6
O=C(Oc1cccc([N+](=O)[O-])c1)c1ccc2c(=O)n3c(nc2c1)CCC3 | 4 | x | 0 | x | x | x | x
